# CAL PDZ FP-1: untagged CAL PDZ binding inhibitors, primary screen, biochemical, fluorescence polarization, HTS | inhibition, % at 24.9 µM | Golgi-associated PDZ and coiled-coil motif-containing protein (Homo sapiens), Q9HD26 | purified CAL PDZ, TMR-peptide fluorescence polarization, 1 h | AID 602252, 2012 | hit rate 0.92% among 300,000;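 active = mean inhibition of at least 30% with at least half of replicates also reaching 30%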;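 also: 0% = DMSO neutral control and 100% = excess unlabeled competitor peptide PRC23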
# ALR inh: inhibitors of human ALR sulfhydryl oxidase, primary screen, biochemical, H2O2 detection, HRP-luminol luminescence, single point. purified ALR, DTT oxidation. inhibition, % (concentration not given with the values). hit rate 3.8% among 290,000;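 active = mean replicate inhibition above about 79%, with every replicate also reaching it, limit read from the data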
# Target sequence (P55789 whole entry, looked up): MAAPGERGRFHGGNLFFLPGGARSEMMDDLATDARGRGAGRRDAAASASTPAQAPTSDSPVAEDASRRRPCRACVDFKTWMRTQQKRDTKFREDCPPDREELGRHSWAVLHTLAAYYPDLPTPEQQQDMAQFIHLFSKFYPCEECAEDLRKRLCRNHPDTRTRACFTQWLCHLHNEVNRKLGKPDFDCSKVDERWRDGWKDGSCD
# Rtt109 Vps75: inhibitors of C. albicans Rtt109/Vps75 HAT, primary screen, biochemical, ThioGlo CoA-SH fluorescence, plate reader | Histone acetyltransferase RTT109 (Candida albicans (strain SC5314 / ATCC MYA-2876)), … | hit rate 0.16% among 330,000 | purified Rtt109/Vps75, 4 h | inhibition, % at 34.9 µM;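 active = inhibition of at least 50% in every replicate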
# Target sequence (Q5AAJ8 whole entry, looked up): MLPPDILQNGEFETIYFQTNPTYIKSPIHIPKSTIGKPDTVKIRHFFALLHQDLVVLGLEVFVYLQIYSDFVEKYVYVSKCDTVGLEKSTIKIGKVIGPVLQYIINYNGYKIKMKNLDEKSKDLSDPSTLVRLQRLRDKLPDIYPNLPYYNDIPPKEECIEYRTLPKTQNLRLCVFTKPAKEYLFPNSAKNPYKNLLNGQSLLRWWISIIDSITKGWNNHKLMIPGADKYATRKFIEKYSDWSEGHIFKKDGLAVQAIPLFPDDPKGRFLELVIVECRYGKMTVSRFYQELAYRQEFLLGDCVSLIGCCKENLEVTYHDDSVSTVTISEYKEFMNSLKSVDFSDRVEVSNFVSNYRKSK
# Dyrk1A ADPGlo: rat Dyrk1A kinase inhibitors, primary screen, biochemical, single point, plate reader | Dual specificity tyrosine-phosphorylation-regulated kinase 1A (Rattus norvegicus), Q63470 | ADP-Glo luminescence, NFATc1 peptide | inhibition, % at 12.5 µM | hit rate 0.43% among 310,000 | AID 504441, 2011; in the data active = inhibition above about 50%;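 also: plate controls were vehicle with enzyme for no effect and no enzyme for full effect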
# CAL PDZ FP-2: CAL PDZ peptide-binding inhibitors, primary screen, biochemical, fluorescence polarization, Cer-tagged CAL PDZ, HTS | Golgi-associated PDZ and coiled-coil motif-containing protein (Homo sapiens), Q9HD26 | purified CAL PDZ, TMR-peptide fluorescence polarization, 1 h | inhibition, % at 20 µM | hit rate 0.02% among 330,000;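 active = highest replicate inhibition of at least 40%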;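 also: plate controls were DMSO neutral control wells for no effect and unlabeled competitor peptide control wells for full effect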
#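 Material – purified CerCALP PDZ construct · Detection – FP readout, S and P plane fluorescence · Measure – percent inhibition from loss of millipolarization · Controls – unlabelled peptide for full inhibition, DMSO wells as neutral · Probe or stimulus – TMR-labelled reporter peptide T*-PRC34 bound in PDZ groove · Times – 1 h at RT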
# The depositor's hits bear a star; ? = inconclusive; / = no result shown. Sampled rows, rich in hits. Any-hit rate of the full collection: about 4.3%.
SMILES,CAL PDZ FP-1,ALR inh,Rtt109 Vps75,Dyrk1A ADPGlo,CAL PDZ FP-2
CCN(C[C@H]1N[C@@](C)(C(=O)OC)[C@H]2C(=O)N(Cc3ccccc3)C(=O)[C@@H]12)C(=O)Nc1ccc(C)cc1,-2,1,-1,0,0
O=c1ccc2cc3c([nH]c4ccc(Br)cc43)oc-2c1O,5,99*,129*,71*,48*
O=C(NC(=S)NNC(=O)c1ccccc1O)c1ccc([N+](=O)[O-])cc1,3,4,7,-2,-1
Nc1ccc(N2CCN(c3ccccc3)CC2)c(F)c1,/,79*,4,-2,-1
CCOc1cnn(-c2ccccc2)c(=O)c1Cl,-2,96*,-8,2,1
Cc1cccc(N2CCN(c3cccc(C)c3)C2c2cccnc2)c1,0,95*,2,4,0
O=[N+]([O-])c1cc(S(=O)(=O)N2CCCC2)ccc1N/N=C1/CCCc2ccccc21,-3,-6,0,-2,-1
CCN(CCO)c1ccc(NC(=S)Nc2cccc(S(=O)(=O)N(C)C)c2)cc1,0,99*,-2,-4,0
CSCC[C@H](NC(=O)N1CCn2c1nc1ccccc12)C(=O)NCc1ccccc1,0,-16,12,6,-1
Cc1csc(NC(=O)CSCC(=O)Nc2ccccc2)n1,-5,92*,2,9,-2
CCOCc1cnc(C)nc1NCC(=O)c1c(C)n(C)c2ccc(OC)cc12,-2,/,15,1,0
Cc1ccc(S(=O)(=O)/N=C(\c2ccccc2)N(C)S(=O)(=O)c2ccc(C)cc2)cc1,1,2,0,10,-1
CC(C)N1CCN(Cc2coc3ccccc3c2=O)CC1CCO (centres undefined),3,-2,/,-2,-1
CC(=O)Nc1ccc(C2=NN(C)C(=NCc3ccccc3)SC2)cc1,-2,99*,20,4,1
Cc1cccc(NC(=O)CSc2nc3[nH]c(=O)cc(O)c3s2)c1,7,99*,4,/,-2
Cc1ccc(-c2csc(NC(=O)/C=C/c3ccco3)c2C(=O)O)cc1,-2,97*,-2,2,-3
Cc1ccc(C(=O)N(Cc2cccnc2)Cc2cc3cc(C)ccc3n3nnnc23)cc1,/,/,3,-4,-1
O=C(CSC1=NCCS1)Nc1ccc(S(=O)(=O)NC2CCCCC2)cc1,-6,98*,-9,-6,/
CCCCCC[N+](C)(C)CCSSCC[N+](C)(C)CCCCCC,-6,23,8,1,0
CCN(CC)c1ccc(/C=C2/C(=O)ON=C2C)cc1,-4,55,36,2,-2
NC(=O)NC(CC(=O)NNC(=O)c1ccccn1)c1ccccc1Cl (centres undefined),109*,-1,-5,/,1
Cc1[nH]c2ccc(C(=O)N3CCCC3)cc2c1C,1,90*,24,2,0
CC1(C)CC(=O)C2=C(C1)Nc1ccccc1[S@]2=O,0,/,19,-4,1
COc1ccc(N2CCN(C(=O)CCC(=O)N3CCOc4ccc(Cl)cc43)CC2)cc1,/,69,1,-1,-1
Cc1nc(C(=O)N2CCCC(Nc3ccc(C)c(C)c3)C2)cs1 (centres undefined),-4,99*,4,-1,1
SMILES,CAL PDZ FP-1,ALR inh,Rtt109 Vps75,Dyrk1A ADPGlo,CAL PDZ FP-2
O=S(=O)(c1ccccc1)N(CC(O)COc1ccccc1)c1ccccc1 (centres undefined),57*,-5,0,-3,0
Cc1ccc2[nH]c(C)c(CCNC(=O)c3c(N)no[n+]3[O-])c2c1,3,99*,21,-2,0
CC(C)OCCCNC(=O)c1sc(=S)n(C)c1N,-1,/,2,2,2
O=C(Cn1nnc2ccccc21)Nc1ccc(Cl)cn1,-5,-20,-11,5,-2
CC(=O)Nc1ccc(-c2csc(N/N=C\c3ccncc3)n2)cc1,/,99*,/,/,/
Cc1ccc(OCCOc2cccc(Br)c2)c([N+](=O)[O-])n1,-1,0,0,4,0
CC(=O)Nc1ccc(S(=O)(=O)Nc2nc3ccccc3nc2Nc2ccc3ccccc3c2)cc1,-2,?,-14,-9,-3
CC(=O)Nc1cccc(/C(C)=N/NC(=O)c2ccc3c(c2)OCO3)c1,5,0,/,8,-1
COc1ccc(C=O)cc1CSc1ccccn1,/,97*,-2,3,-1
CCCN1C=CC(=C/C=C(\C#N)C(=O)OCC)C=C1,/,99*,/,/,/
CCN(CC)C(=N)/C(C#N)=N/Nc1ccccc1,/,87*,/,/,/
CC1CCN(C(=O)CNC(=O)Cc2ccccc2)CC1,-2,/,-5,2,-2
O=C(c1cc(-c2ccc(Cl)cc2Cl)on1)N1CCCC1,35*,1,-3,1,-2
CN(C)C(=O)CSc1nc2ccccc2c(=O)[nH]1,-5,-5,6,16,1
CCOc1cc(/C=N/NC(=O)CCn2nc(C)cc2C)ccc1O,-5,99*,-1,4,-3
Cc1nnc(SCC(=O)Nc2ccccc2)n1CCc1ccccc1,-2,3,-3,4,0
CC1(C(=O)CSc2nc3ccccc3s2)CCC(=O)O1 (centres undefined),-1,99*,3,8,-1
Cc1ccc(C(=O)NC2CC3CCCC(C2)N3C(=S)NCc2ccco2)cc1 (centres undefined),5,-6,9,-4,-13
CSc1nc2sc3c(c2c(=O)n1C)CCC3,71*,-6,-2,0,-1
COc1cc(OC)cc(C(=O)NCCSc2c[nH]c3ccccc23)c1,-3,91*,15,15,0
CCc1cc(SC#N)cc(CC)c1NC(=O)CCl,-4,99*,6,-2,0
O=C(Nc1ccc2c(c1)CCC2)Nc1ccccc1F,-1,6,-6,-1,0
O=C(CSC1=NCCS1)N1CCN(c2ccc(Cl)cc2)CC1,0,73,/,-2,-2
Cc1ccc(C2(C)NC(=O)N(CC(=O)NNC(=O)c3ccoc3C)C2=O)cc1 (centres undefined),-2,0,-5,15,-1
c1ccc(-c2csc(Nc3nc(N4CCOCC4)nc(N4CCOCC4)n3)n2)cc1,49*,1,1,6,0
CC(C)(C)c1ccc(C(=O)NCc2nnc(SCC(=O)NCc3ccco3)o2)cc1,-2,-1,3,4,9
N#CC1(Nc2ccc3ccccc3c2)CCCC1,7,/,-5,-4,0
CCOC(=O)c1cnn(-c2ccccc2)c1N,2,-1,14,-4,-2

# Bioassay records from PubChem BioAssay.
